Compounds with a hit are over-represented: about 2.6% of the library has one in this group of screens.
PRMT1 inh: PRMT1 methyltransferase inhibitors, primary screen, biochemical, fluorescence polarization | inhibition, % at 2.79 µM | hit rate 1.3% among 370,000 | AID 652257, 2013 | recombinant PRMT1, activity-based probe fluorescence polarization;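 active = inhibition above about 21% made by adding two undisclosed values, limit read from the data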
Target sequence (Q99873 whole entry, looked up): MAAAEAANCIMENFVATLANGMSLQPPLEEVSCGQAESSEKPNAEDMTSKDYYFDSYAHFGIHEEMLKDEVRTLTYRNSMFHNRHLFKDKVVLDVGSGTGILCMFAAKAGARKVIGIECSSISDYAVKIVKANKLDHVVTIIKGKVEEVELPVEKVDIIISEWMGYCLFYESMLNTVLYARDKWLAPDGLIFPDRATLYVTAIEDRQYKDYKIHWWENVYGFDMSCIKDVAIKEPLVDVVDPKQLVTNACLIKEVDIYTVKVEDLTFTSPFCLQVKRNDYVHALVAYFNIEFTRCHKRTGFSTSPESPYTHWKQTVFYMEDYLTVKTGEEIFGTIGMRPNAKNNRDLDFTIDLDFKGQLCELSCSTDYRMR
mABHD4 FP: ABHD4 inhibitors, primary screen, biochemical, fluorescence polarization, mouse; purified mABHD4, FP-Rh probe fluorescence polarization; inhibition, % at 8.92 µM; hit rate 0.54% among 370,000; (Lyso)-N-acylphosphatidylethanolamine lipase (Mus musculus), Q8VD66;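 active = inhibition exceeding the mean over every tested compound plus 3 SD, cut at about 30% in these data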
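Doses – 8.92 µM, single dose · Material – wild-type mouse ABHD4 protein · Replication – single well per compound (singlicate) · Measure – percent inhibition of probe binding, normalized to plate controls · Schedule – 45 min compound pre-incubation plus 60 min probe step, 25 °C · Detection – fluorescence polarization with parallel and perpendicular emission, 525/598 nm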
SIAE inh: human SIAE inhibitors, primary screen, biochemical, fluorescence polarization, FP-Rh probe, 1536-well HTS. Sialate O-acetylesterase (Homo sapiens), Q9HAT2. SIAE FP-Rh probe binding. inhibition, % at 9.66 µM. hit rate 0.69% among 370,000. AID 1053197, 2014;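 active = inhibition above a cutoff: mean of compounds within the control limits plus 3 SD of those, cut at about 17% in these data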
TCR CD3 inh: inhibitors of human TCR-CD3 interaction, primary screen, biochemical, fluorescence, TAMRA-labeled TCR probe. T-cell receptor (TCR). inhibition, % at 9.4 µM. hit rate 0.37% among 360,000. AID 651800, 2012; in the data active = inhibition above about 19%;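 also: recombinant mutant TCR 2C K166C tagged with TAMRA read by polarization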
HTRA1 inh: HTRA1 serine protease inhibitors, primary screen, biochemical, fluorescence polarization, HTS | recombinant HTRA1, FP-rhodamine activity-based probe | inhibition, % at 5.96 µM | hit rate 0.5% among 340,000 | AID 504803, 2011; in the data active = inhibition above about 36%
SIAE confirm: human SIAE inhibitors, retest, confirmation, biochemical, fluorescence polarization, FP-Rh probe, triplicate; inhibition, % at 9.66 µM; hit rate 13% among 2,300; SIAE FP-Rh activity-based probe; shares compounds with SIAE inh;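 active = mean inhibition of the replicates above the hit cutoff set in the primary screen, cut at about 17% in these data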;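 also: inhibitors lower polarization as more probe stays unbound to SIAE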
Each line names hits and unclear results; the compound was inactive in the other large screens (follow-up assays come after a bar, where shown).

CC(=O)N1N=C(c2ccco2)CC1c1ccc(Cl)o1 (stereo unspecified)	none
CC1=CC(C)(C)N2C(=O)C3(NCCc4c3[nH]c3ccccc43)c3cccc1c32 (stereo unspecified)	SIAE inh 17.9 | SIAE confirm inactive
O=C1[C@H]2[C@@H](c3ccc(Cl)cc3)N3C(=O)N(c4cccc(Cl)c4)C(=O)[C@@]3(Cc3ccccc3)[C@H]2C(=O)N1C1CCCCC1	none
Cn1c(=O)oc2cc(S(=O)(=O)N3CCC(C(=O)N4CCN(c5ccc(F)cc5)CC4)CC3)ccc21	SIAE inh 19.5 | SIAE confirm inactive
CN1c2ccccc2C2(C)CCCC3=Cc4cc([N+](=O)[O-])cc([N+](=O)[O-])c4OC312 (stereo unspecified)	SIAE inh 52 | SIAE confirm inactive
O=C(O)Cn1cc(CN2CCOCC2)c2ccccc21	none
C[C@H]1CN([C@@H](C)CO)C(=O)c2c(c3ccccc3n2C)-c2ccccc2CO[C@H]1CN(C)C(=O)Nc1cccc(F)c1	none (no result: HTRA1 inh)
CC(=O)c1ccc(S(=O)(=O)N2CCN(C(=O)CN3C(=O)NC4(CCCC4)C3=O)CC2)cc1	none
COc1cccc(CNS(=O)(=O)c2cc3c4c(c2)CCN4C(=O)CC3)c1	none
O=Cc1cc2ccccc2nc1SCc1ccc(Cl)cc1	SIAE inh 27 | SIAE confirm inactive
O=C(Nc1ccc(Cl)cc1)C1CCCN(C2=NS(=O)(=O)c3ccccc32)C1 (stereo unspecified)	none
COc1ccc(C2=Nc3cccc4cccc(c34)N2)cc1	SIAE inh 25.9 | SIAE confirm inactive
C=CCN(CC=C)C(=O)c1ccc(OC2CCN(C(C)=O)CC2)c(OC)c1	none
O=C(CSc1nc2ccc(Cl)cc2[nH]1)Nc1ccc2[nH]c(=O)[nH]c2c1	SIAE inh 18 | SIAE confirm inactive
CN(C)CCNc1ccc2nnn3c4ccc(O)cc4c(=O)c1c23	none
CCOC(=O)N1CCN(Cc2c(F)cccc2Cl)CC1	SIAE inh 18 | SIAE confirm inactive
CC(C)(C)NC(=O)C(C1CC1)n1c(-c2ccccc2)nc2ccccc21 (stereo unspecified)	none (no result: HTRA1 inh)
O=C(CN1CCN(S(=O)(=O)/C=C/c2ccccc2)CC1)NCC(F)(F)F	none
CC(=O)NC(=S)Nc1ccc(NC(=S)NC(=O)/C=C/c2ccco2)cc1	SIAE inh 31 | SIAE confirm inactive
Cc1ccc(NC(=O)CSc2nccn2Cc2ccccc2)cc1C	SIAE inh 18 | SIAE confirm inactive
COc1ccc(NC(=O)Nc2ccc3c(c2)C(=O)N([C@H](C)CO)C[C@H](C)[C@@H](CN(C)S(=O)(=O)c2ccc(OC)cc2)O3)cc1	SIAE inh 22 | SIAE confirm inactive
COc1ccc(OCCSc2nc3ccccc3n2CC(=O)O)cc1	none
CN(Cc1ccccc1)Cc1c(O)ccc2ccccc12	none
Cc1c(N/N=C(\C#N)C(=O)c2ccc(Cl)cc2)c(=O)n(-c2ccccc2)n1C	SIAE inh 18.2 | SIAE confirm inactive
CC(C)(C)N(NC(=O)Nc1ccc(Cl)cc1)C(=O)c1ccccc1	SIAE inh 17 | SIAE confirm inactive
COc1cccc(CN(C)C(=O)CCNC(=O)c2ccco2)c1	none
O=C1Nc2ccccc2C12NCCc1c2[nH]c2ccccc12 (stereo unspecified)	none
CCN(CC(=O)NCc1ccc(Cl)cc1)C(=O)Cc1ccc(OC)cc1	none
Cc1c(CC(=O)O)c(=O)oc2cc(OCc3nn[nH]n3)ccc12	SIAE inh 18.0 | SIAE confirm inactive
COc1cccc(/C=C/C(=O)OCC(=O)NCCNC(=O)COC(=O)/C=C/c2cccc(OC)c2)c1	none
CC(CNC(=O)CCS(=O)(=O)c1ccc2c(c1)oc(=O)n2C)c1ccccc1 (stereo unspecified)	none
O=C(NC(Cc1ccccc1)C(=O)O)/C(=C/c1ccccc1)NC(=O)c1ccco1 (stereo unspecified)	none
O=C(Nc1ccc(Br)c2ccccc12)c1ccc2ccccc2c1O	SIAE inh 26 | SIAE confirm inactive
C=CCNC(=S)Nc1ccc2nsnc2c1	none
CC1CCCN(c2nc3c(c(=O)[nH]c(=O)n3C)n2CCCc2ccccc2)C1 (stereo unspecified)	SIAE inh 18 | SIAE confirm inactive
CCN(CC(=O)Nc1ccc(C)c(S(=O)(=O)N2CCOCC2)c1)Cc1ccccc1	none
COc1cccc(CNc2nccs2)c1O	SIAE inh 17.8 | SIAE confirm inactive
Cc1ccccc1NC(=S)N1CCN(c2ccccc2)CC1	SIAE inh 18 | SIAE confirm inactive
O=C(CCN1CCOCC1)N1CCCC(Nc2ccc(F)cc2)C1 (stereo unspecified)	SIAE inh 18 | SIAE confirm inactive
CCOC(=O)[C@]12CCCC=C1N(CCc1ccc(OC)c(OC)c1)C(=O)[C@H](CC(=O)NCCCCc1ccccc1)C2	none (no result: HTRA1 inh)
COc1ccc(Nc2cc(C)c3cc([N+](=O)[O-])ccc3n2)cc1	SIAE inh 24.4 | SIAE confirm inactive
COc1cccc(NC(=O)N2CCCC2)c1	SIAE inh 19 | SIAE confirm inactive
CCOC(=O)c1c(C(=O)OCC)c(C)n(CCc2ccccc2)c1C	SIAE inh 31 | SIAE confirm 20
O=C(O)CSc1c(Cl)c(=O)oc2ccc(Cl)cc12	none
CCOC(=O)CC(=O)CSc1nc2c(sc(=S)n2-c2ccc(OCC)cc2)c(=O)[nH]1	SIAE inh 20.3 | SIAE confirm inactive
COc1ccc(N(CC(=O)NC2CCCC2)C(=O)Cn2nnc(-c3ccc(C)o3)n2)cc1	SIAE inh 18 | SIAE confirm inactive
Cn1c(=O)[nH]c(=O)c2c1nc(SCCN1CCCCC1)n2Cc1ccccc1	none
CN(C)c1cccc2c(S(=O)(=O)NCC3CCN(C(=O)C(=O)c4cc5ccccc5o4)CC3)cccc12	none (no result: HTRA1 inh)
CCc1c(-c2ccc(OC)cc2)ncn1CCc1ccccc1OC	none (no result: HTRA1 inh)
COc1ccccc1C1=NOC(Cn2c(NCC3CCCO3)nc3c2c(=O)n(C)c(=O)n3C)C1 (stereo unspecified)	SIAE inh 17 | SIAE confirm inactive
O=C(O)CN1C(=O)/C(=C\c2cc(Br)ccc2OCc2ccccc2Cl)SC1=S	none
O=C(c1ccco1)N1CCN(CCCCN2C(=O)c3ccccc3C2=O)CC1	none
CCN(CC)CCn1c(SCC(=O)Nc2cccc(OC)c2)nc2c(sc3ccccc32)c1=O	none
CCOc1ccc(/C=N/Nc2cc(N3CCOCC3)nc(C)n2)c(O)c1	SIAE inh 31 | SIAE confirm 26
C=CCN1C(=O)C(CC(=O)Nc2ccc(OC)cc2)N(Cc2ccco2)C1=S (stereo unspecified)	none

Screens from PubChem.
